Data set [1] can be described thus: Selectivity ratio of CC50 for mouse J774A1 cells to IC50 for promastigote stage of Leishmania amazonensis WHOM/BR/75/JOSEFA. As to conditions: read-out: Ratio CC50/IC50. The format is ADME, cell-based, J774.A1.
Data set [2] is described as follows: Selectivity ratio of CC50 for monkey LLC-MK2 cells to IC50 for epimastigote stage of epimastigote stage of Trypanosoma cruzi Y. As to conditions: read-out: Ratio CC50/IC50. It counts as ADME, cell-based.
Data set [3] is described as follows: Selectivity ratio of CC50 for monkey LLC-MK2 cells to IC50 for amastigote stage of Trypanosoma cruzi Y. It counts as ADME, cell-based. The note with it: read-out: Ratio CC50/IC50.
For data set [4], the system named is Leishmania amazonensis. Briefly: Antileishmanial activity against promastigote stage of Leishmania amazonensis WHOM/BR/75/JOSEFA after 72 hrs by hemocytometry. It counts as functional, organism-based.
The nature of data set [5]: Selectivity ratio of CC50 to IC50 for promastigote stage of Leishmania amazonensis WHOM/BR/75/JOSEFA. More on the design: reference not given here.
Data set [6] relates to Trypanosoma cruzi. Briefly: Antitrypanosomal activity against epimastigote stage of Trypanosoma cruzi Y after 96 hrs by hemocytometry. The format is functional, organism-based. In short, it runs like this:
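Log-phase parasites (promastigotes 3-day, Warren's medium + 10% FBS, 25°C; epimastigotes 4-day, LIT + 10% FBS, 28°C) seeded at 1 × 10^6 cells/mL with compound (0.1-100 µM; DMSO ≤1%). Promastigotes read at 72 h, epimastigotes at 96 h, by hemocytometer counting. IC50 by nonlinear regression.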

Data set [7] has as its system Trypanosoma cruzi. Briefly: Antitrypanosomal activity against trypomastigote stage of Trypanosoma cruzi Y infected in monkey LLC-MK2 cells after 96 hrs by Pizzi-Brener method. The format is functional, organism-based.
The nature of data set [8]: Selectivity ratio of CC50 for monkey LLC-MK2 cells to IC50 for epimastigote stage of epimastigote stage of Trypanosoma cruzi Y.
Data set [9] relates to Trypanosoma cruzi. Put plainly: Antitrypanosomal activity against amastigote stage of Trypanosoma cruzi Y infected in monkey LLC-MK2 cells after 96 hrs by Geimsa staining-based light microscopy. The note with it: LLC-MK2, 96 h. The format is functional, organism-based. In outline: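 LLCMK2 monolayers (2.5 x 10^5 cells/mL, 24 h, 37 °C, 5% CO2) infected with trypomastigotes at 10 per host cell for 24 h, washed, treated with compound (0.1 to 50 μM) 96 h. Methanol-fixed, Giemsa-stained, 200 cells counted; survival index (% infected × amastigotes/cell); IC50 by nonlinear regression.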

The nature of data set [10]: Selectivity ratio of CC50 for monkey LLC-MK2 cells to EC50 for trypomastigote stage of Trypanosoma cruzi Y. It counts as ADME, cell-based. The note with it: read-out: Ratio CC50/EC50.
Data set [11] can be described thus: Selectivity ratio of CC50 for BALB/c mouse peritoneal macrophages to IC50 for amastigote stage of Leishmania amazonensis WHOM/BR/75/JOSEFA.
Data set [12] relates to Leishmania amazonensis. Put plainly: Antileishmanial activity against amastigote stage of Leishmania amazonensis WHOM/BR/75/JOSEFA infected in BALB/c mouse peritoneal macrophages after 72 hrs by Geimsa staining-based light microscopy. The format is functional, organism-based.

As a reminder, the IC50 is the concentration needed to halve the response being measured. Broadly, the EC50 is the concentration needed to bring the measured effect to its halfway point.

`COc1ccc(-c2nc3ccccc3nc2-c2ccc(OC)cc2)cc1`: the selectivity ratio in data set [1] stood at 19.7; in [2], 9; in [3], 38.4; in data set [5], 19.7; in data set [8], 9. Also, the IC50 in the data set with Leishmania amazonensis [4] came to 30000 nM; in the data set on Trypanosoma cruzi [6] it was 36600 nM; in the data set with Trypanosoma cruzi [9] it was 8.6 µM. In the data set with Trypanosoma cruzi [7], this compound registered an EC50 greater than 100 µM.

As for `COc1ccc2nc(-c3ccccc3)c(S(C)(=O)=O)nc2c1`, the selectivity ratio in data set [1] came to 4.1; in [2], 9.3; in data set [5], 4.1; in data set [8], 9.3; in [10], 5.5. The IC50 in the data set with Leishmania amazonensis [4] was 24700 nM; in the data set with Trypanosoma cruzi [6], 28400 nM. A half-maximal response in the data set with Trypanosoma cruzi [7] (EC50) required 48.1 µM.

`COc1ccc2nc(Cl)c([S+](C)[O-])nc2c1` (stereo unspecified): the selectivity ratio stood at 27.8 in [1]; 39.2 in [2]; 27.8 in [5]; 39.2 in [8]; 4.4 in [10]. In data set [11], the “Ratio CC50/IC50” value worked out at 4.9. The IC50 in the data set on Leishmania amazonensis [4] worked out at 800 nM; with Trypanosoma cruzi [6] it was 500 nM; with Leishmania amazonensis [12], 4.6 µM. Moreover, in the data set with Trypanosoma cruzi [7], the EC50 turned out to be 4.2 µM.

Consider `C[S+]([O-])c1nc2ccc(Cl)cc2nc1Cl` (stereo unspecified), for which the selectivity ratio in data set [1] worked out at 108; in data set [2], 54.2; in [5], 108; in [8] it was 54.2; in data set [10] it was 2.9. Moreover, the “Ratio CC50/IC50” value in data set [11] was 9. Further, the IC50 came out at 100 nM in the data set on Leishmania amazonensis [4], 100 nM in the data set on Trypanosoma cruzi [6] and 1.5 µM with Leishmania amazonensis [12]. For the same compound, in the data set with Trypanosoma cruzi [7], the EC50 came to 1.7 µM.

Regarding `CS(=O)(=O)c1nc2ccccc2nc1Cl`, the selectivity ratio in data set [1] was 14.4; in data set [2] it was 70.1; in data set [5], 14.4; in data set [8], 70.1; in data set [10], 7.3. The IC50 in the data set with Leishmania amazonensis [4] was 1600 nM; in the data set with Trypanosoma cruzi [6], 600 nM; in the data set on Trypanosoma cruzi [9], greater than 15 µM. This compound showed an EC50 in the data set with Trypanosoma cruzi [7] of 6.4 µM.

For `COc1ccc2nc(NC3CCCCC3)c(S(C)(=O)=O)nc2c1`, the selectivity ratio in data set [1] was found to be 18.1; in data set [2], 20.8; in [5] it was 18.1; in data set [8] it was 20.8; in [10], 1.6. In addition, in data set [11], the “Ratio CC50/IC50” value was 2.6. Also, the IC50 was 2900 nM with Leishmania amazonensis [4], 2200 nM in the data set on Trypanosoma cruzi [6], greater than 25 µM in the data set with Trypanosoma cruzi [9] and 20.2 µM in the data set with Leishmania amazonensis [12]. In the data set with Trypanosoma cruzi [7], the EC50 is 27.7 µM.

For `COc1ccc2nc(S(C)(=O)=O)c(NCC(C)C)nc2c1`, the selectivity ratio stood at 3.6 in data set [1]; 1.5 in [2]; 3.6 in [5]; 1.5 in data set [8]; 3.3 in data set [10]. Besides, the results for the IC50 in the data set on Leishmania amazonensis [4] and in the data set on Trypanosoma cruzi [6] were 27800 nM and 55400 nM, respectively. This compound returned an EC50 in the data set with Trypanosoma cruzi [7] of 24.8 µM.

For `CCCCNc1nc2cc(Br)ccc2nc1S(C)(=O)=O`, the selectivity ratio in data set [1] amounted to 28.3; in [2], 43.7; in data set [5] it was 28.3; in data set [8], 43.7; in data set [10], 17.8. The IC50 is 1600 nM in the data set with Leishmania amazonensis [4], 2300 nM in the data set on Trypanosoma cruzi [6] and greater than 25 µM in the data set with Trypanosoma cruzi [9]. Also, the EC50 in the data set with Trypanosoma cruzi [7] worked out at 5.6 µM.

In the case of `CS(=O)(=O)c1nc2ccc(Br)cc2nc1NCCO`, the selectivity ratio in [1] was 40.3; in data set [2], 3.4; in data set [3], 0.8; in [5], 40.3; in [8], 3.4; in data set [10] it was 0.7. The IC50 came out at 800 nM in the data set on Leishmania amazonensis [4], 1600 nM in the data set with Trypanosoma cruzi [6] and 7.4 µM in the data set with Trypanosoma cruzi [9]. In the data set on Trypanosoma cruzi [7], this compound came in with an EC50 of 8.2 µM.

In the case of `COc1ccc2nc(NCC(C)C)c(S(C)(=O)=O)nc2c1`, the selectivity ratio in [1] turned out to be 22.8; in [2] it was 22.6; in data set [3] it was 4.7; in data set [5], 22.8; in [8], 22.6; in data set [10] it was 6. In addition, the figures for the IC50 in the data set with Leishmania amazonensis [4], in the data set with Trypanosoma cruzi [6] and with Trypanosoma cruzi [9] were 2600 nM, 3100 nM and 14.9 µM, respectively. For the same compound, the 50% effective concentration (EC50) in the data set with Trypanosoma cruzi [7] came out at 11.7 µM.

With `CCCCNc1nc2cc(Cl)ccc2nc1S(C)(=O)=O`, the selectivity ratio turned out to be 50.6 in [1]; 93.4 in [2]; 50.6 in [5]; 93.4 in data set [8]; 23.8 in [10]. Moreover, the IC50 turned out to be 1400 nM in the data set on Leishmania amazonensis [4] and 2300 nM in the data set with Trypanosoma cruzi [6]. The same compound showed an EC50 in the data set with Trypanosoma cruzi [7] of 9 µM.

On to `CS(=O)(=O)c1nc2ccc(Cl)cc2nc1NC1CCCCC1`, for which the selectivity ratio came to 15 in [1]; 38.3 in data set [2]; 7.9 in data set [3]; 15 in data set [5]; 38.3 in data set [8]; 19.6 in [10]. Also, the IC50 in the data set with Leishmania amazonensis [4] was 2200 nM; in the data set on Trypanosoma cruzi [6], 2000 nM; in the data set on Trypanosoma cruzi [9] it was 9.6 µM. This compound also displayed an EC50 in the data set with Trypanosoma cruzi [7] of 3.9 µM.

Consider `C[S+]([O-])c1nc2ccc(Cl)cc2nc1NC1CCCCC1` (stereo unspecified), for which the selectivity ratio came to 33.8 in data set [1]; 21.8 in data set [2]; 5.1 in data set [3]; 33.8 in data set [5]; 21.8 in data set [8]; 6.2 in data set [10]. In addition, the IC50 was determined as 1900 nM in the data set with Leishmania amazonensis [4], 1800 nM with Trypanosoma cruzi [6] and 7.7 µM in the data set with Trypanosoma cruzi [9]. The compound also yielded an EC50 in the data set on Trypanosoma cruzi [7] of 6.3 µM.

Turning to `COc1ccc2nc(Cl)c(NCc3ccccc3)nc2c1`, the selectivity ratio came to 5.4 in data set [1], 22.2 in data set [2], 5.4 in [5] and 22.2 in data set [8]. Moreover, the “Ratio CC50/IC50” value in [11] is listed as 5.3. Moreover, the IC50 is 24500 nM in the data set on Leishmania amazonensis [4], 15900 nM in the data set with Trypanosoma cruzi [6], greater than 20 µM in the data set on Trypanosoma cruzi [9] and 25 µM in the data set with Leishmania amazonensis [12]. In the data set with Trypanosoma cruzi [7], this compound showed an EC50 greater than 50 µM.

As for `COc1ccc2nc(Nc3ccccc3)c(Nc3ccccc3)nc2c1`, the selectivity ratio in data set [1] was 4.4; in data set [2], 1; in [5], 4.4; in data set [8] it was 1; in [10], 1.2. In addition, the IC50 came to 6500 nM in the data set on Leishmania amazonensis [4] and 45600 nM in the data set with Trypanosoma cruzi [6]. The compound further came in with an EC50 with Trypanosoma cruzi [7] of 37.9 µM.

In the case of `C[C@@H]1[C@H](O)[C@@H](C)/C=C/C=C/C=C/C=C/C=C/C=C/C=C/[C@H](O[C@@H]2O[C@H](C)[C@@H](O)[C@H](N)[C@@H]2O)C[C@@H]2O[C@](O)(C[C@@H](O)C[C@@H](O)[C@H](O)CC[C@@H](O)C[C@@H](O)CC(=O)O[C@H]1C)C[C@H](O)[C@H]2C(=O)O` [AMPHOTERICIN B], in the data set with Leishmania amazonensis [12], the IC50 is 0.4 µM.

The values above are taken from ChEMBL document CHEMBL3396970, “Synthesis and biological evaluation of novel 2,3-disubstituted quinoxaline derivatives as antileishmanial and antitrypanosomal agents” (Eur J Med Chem, 2015).
